From ChEMBL document CHEMBL3232914, “Ultrasound promoted one pot synthesis of novel fluorescent triazolyl spirocyclic oxindoles using DBU based task specific ionic liquids and their antimicrobial activity” (2014)
Converted amounts (≈) assume the structure as drawn. The source made the active and inactive calls. The rule behind the calls is not given here.

What was measured:
[1] = tested on: Bacillus subtilis; experiment: Antibacterial activity against Bacillus subtilis MTCC 121 assessed as growth inhibition at 4 mg/mL after 24 hrs by agar well diffusion method; assay type: functional; conditions: MTCC 121, 24 h, read-out: DIZ
Summary of the method: (§1)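 Agar wells 8 mm in diameter. The read-out is the diameter of the growth inhibition zone in mm, including the well, given as the mean of three replicates.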

[2] = tested on: Candida albicans; experiment: Antifungal activity against Candida albicans MTCC 227 assessed as growth inhibition at 4 mg/mL after 24 hrs by agar well diffusion method; assay type: functional; conditions: MTCC 227, 24 h, read-out: DIZ; summary of the method: as §1
[3] = tested on: Staphylococcus aureus; experiment: Antibacterial activity against Staphylococcus aureus MTCC 96 assessed as growth inhibition after 24 hrs by macrodilution tube method; assay type: functional; conditions: MTCC 96, 24 h
[4] = tested on: Saccharomyces cerevisiae; experiment: Antifungal activity against Saccharomyces cerevisiae MTCC 170 assessed as growth inhibition by macrodilution tube method; assay type: functional
Summary of the method: (§2)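 The MIC against the yeasts was determined with amphotericin-B as the reference standard drug.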

[5] = tested on: Escherichia coli; experiment: Antibacterial activity against Escherichia coli MTCC 1652 assessed as growth inhibition at 4 mg/mL after 24 hrs by agar well diffusion method; assay type: functional, organism-based
Summary of the method: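 Agar well diffusion with 8 mm wells. The inhibition zone diameter is reported in mm, with the well diameter included. Values are means of three replicates.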

[6] = tested on: Pseudomonas aeruginosa; conditions: MTCC 741, 4 mg/mL
[7] = tested on: Staphylococcus aureus; experiment: Bactericidal activity against Staphylococcus aureus MTCC 96 after 24 hrs; assay type: functional; conditions: MTCC 96, 24 h
[8] = tested on: Bacillus subtilis; experiment: Antibacterial activity against Bacillus subtilis MTCC 121 assessed as growth inhibition after 24 hrs by macrodilution tube method; assay type: functional; conditions: MTCC 121, 24 h
[9] = tested on: Saccharomyces cerevisiae; experiment: Antifungal activity against Saccharomyces cerevisiae MTCC 170 assessed as growth inhibition at 4 mg/mL after 24 hrs by agar well diffusion method; assay type: functional; conditions: MTCC 170, 24 h, read-out: DIZ; summary of the method: as §1
[10] = tested on: Bacillus subtilis; experiment: Bactericidal activity against Bacillus subtilis MTCC 121 after 24 hrs; assay type: functional; conditions: MTCC 121, 24 h
[11] = tested on: Candida albicans; experiment: Antifungal activity against Candida albicans MTCC 227 assessed as growth inhibition by macrodilution tube method; assay type: functional; summary of the method: as §2
[12] = tested on: Staphylococcus aureus; experiment: Antibacterial activity against Staphylococcus aureus MTCC 96 assessed as growth inhibition at 4 mg/mL after 24 hrs by agar well diffusion method; assay type: functional; conditions: MTCC 96, 24 h, read-out: DIZ; summary of the method: as §1
[13] = tested on: Pseudomonas aeruginosa; experiment: microbe, parasite or virus in culture; conditions: MTCC 741, 24 h, read-out: DIZ

Compound	zone of inhibition at 4000 µg/mL [1]	zone of inhibition at 4000 µg/mL [2]	MIC [3]	MIC [4]	diameter of the inhibition zone (DIZ) [5]	DIZ [6]	MBC [7]	MIC [8]	zone of inhibition at 4000 µg/mL [9]	MBC [10]	MIC [11]	zone of inhibition at 4000 µg/mL [12]	zone of inhibition at 4000 µg/mL [13]
CC1(C)CC(=O)C2=C(C1)OC(N)=C(C#N)C21C(=O)N(Cc2cn(-c3ccc(Br)cc3)nn2)c2ccccc21 (stereo not given)	22.2 mm	13.3 mm	32 µg/mL (≈ 56 µM)	128 µg/mL (≈ 224 µM)	inactive	inactive	128 µg/mL (≈ 224 µM)	16 µg/mL (≈ 28 µM)	14.6 mm	64 µg/mL (≈ 112 µM)	512 µg/mL (≈ 896 µM)	19.3 mm	
Cn1c2c(c(=O)n(C)c1=O)C1(C(=O)N(Cc3cn(-c4ccc([N+](=O)[O-])cc4)nn3)c3ccccc31)C(C#N)=C(N)O2 (stereo not given)	18.6 mm	12.6 mm	128 µg/mL (≈ 231 µM)	512 µg/mL (≈ 925 µM)	inactive	inactive	512 µg/mL (≈ 925 µM)	64 µg/mL (≈ 116 µM)	13.6 mm	128 µg/mL (≈ 231 µM)	512 µg/mL (≈ 925 µM)	15.3 mm	
COc1ccc(-n2cc(CN3C(=O)C4(C(C#N)=C(N)Oc5c4c(=O)n(C)c(=O)n5C)c4ccccc43)nn2)cc1 (stereo not given)	17.6 mm	14.6 mm	256 µg/mL (≈ 475 µM)	64 µg/mL (≈ 119 µM)	inactive	inactive	512 µg/mL (≈ 951 µM)	128 µg/mL (≈ 238 µM)	17.6 mm	256 µg/mL (≈ 475 µM)	128 µg/mL (≈ 238 µM)	15.3 mm	
CC1(C)CC(=O)C2=C(C1)OC(N)=C(C#N)C21C(=O)N(Cc2cn(-c3ccccc3)nn2)c2ccccc21 (stereo not given)	16.3 mm	13.3 mm	128 µg/mL (≈ 260 µM)	256 µg/mL (≈ 520 µM)	inactive	inactive	128 µg/mL (≈ 260 µM)	128 µg/mL (≈ 260 µM)	14.3 mm	256 µg/mL (≈ 520 µM)	256 µg/mL (≈ 520 µM)	14.6 mm	
COc1ccc(-n2cc(CN3C(=O)C4(C(C#N)=C(N)OC5=C4C(=O)CC(C)(C)C5)c4ccccc43)nn2)cc1 (stereo not given)	17.3 mm	16.6 mm	128 µg/mL (≈ 245 µM)	64 µg/mL (≈ 122 µM)	inactive	inactive	256 µg/mL (≈ 490 µM)	128 µg/mL (≈ 245 µM)	15.6 mm	256 µg/mL (≈ 490 µM)	128 µg/mL (≈ 245 µM)	15.6 mm	
CC1(C)CC(=O)C2=C(C1)OC(N)=C(C#N)C21C(=O)N(Cc2cn(-c3ccc(F)c(Cl)c3)nn2)c2ccccc21 (stereo not given)	21.3 mm	13.6 mm	64 µg/mL (≈ 117 µM)	256 µg/mL (≈ 470 µM)	inactive	inactive	128 µg/mL (≈ 235 µM)	32 µg/mL (≈ 58.7 µM)	14.3 mm	128 µg/mL (≈ 235 µM)	256 µg/mL (≈ 470 µM)	19.6 mm	
Cn1c2c(c(=O)n(C)c1=O)C1(C(=O)N(Cc3cn(-c4ccc(Br)cc4)nn3)c3ccccc31)C(C#N)=C(N)O2 (stereo not given)	22.3 mm	13.3 mm	32 µg/mL (≈ 54.5 µM)	128 µg/mL (≈ 218 µM)	inactive	inactive	64 µg/mL (≈ 109 µM)	16 µg/mL (≈ 27.2 µM)	15.3 mm	64 µg/mL (≈ 109 µM)	256 µg/mL (≈ 436 µM)	20.6 mm	
Cc1ccc(-n2cc(CN3C(=O)C4(C(C#N)=C(N)Oc5c4c(=O)n(C)c(=O)n5C)c4ccccc43)nn2)cc1 (stereo not given)	16.3 mm	12.3 mm	128 µg/mL (≈ 245 µM)	256 µg/mL (≈ 490 µM)	inactive	inactive	256 µg/mL (≈ 490 µM)	128 µg/mL (≈ 245 µM)	14.3 mm	128 µg/mL (≈ 245 µM)	512 µg/mL (≈ 980 µM)	14.3 mm	
C[C@@H]1[C@H](O)[C@@H](C)/C=C/C=C/C=C/C=C/C=C/C=C/C=C/[C@H](O[C@@H]2O[C@H](C)[C@@H](O)[C@H](N)[C@@H]2O)C[C@@H]2O[C@](O)(C[C@@H](O)C[C@@H](O)[C@H](O)CC[C@@H](O)C[C@@H](O)CC(=O)O[C@H]1C)C[C@H](O)[C@H]2C(=O)O [AMPHOTERICIN B]		17.6 mm		100 µg/mL (≈ 108 µM)					18.3 mm		100 µg/mL (≈ 108 µM)		
N#CC1=C(N)OC2=C(C(=O)CCC2)C12C(=O)N(Cc1cn(-c3ccc(Br)cc3)nn1)c1ccccc12 (stereo not given)	20.3 mm	12.6 mm	64 µg/mL (≈ 118 µM)	256 µg/mL (≈ 471 µM)	inactive	inactive	64 µg/mL (≈ 118 µM)	32 µg/mL (≈ 58.9 µM)	14.3 mm	128 µg/mL (≈ 236 µM)	512 µg/mL (≈ 942 µM)	18.6 mm	
CC1(C)CC(=O)C2=C(C1)OC(N)=C(C#N)C21C(=O)N(Cc2cn(-c3ccc([N+](=O)[O-])cc3)nn2)c2ccccc21 (stereo not given)	17.3 mm	14.3 mm	128 µg/mL (≈ 238 µM)	256 µg/mL (≈ 476 µM)	inactive	inactive	128 µg/mL (≈ 238 µM)	128 µg/mL (≈ 238 µM)	15.3 mm	256 µg/mL (≈ 476 µM)	256 µg/mL (≈ 476 µM)	16.6 mm	
COc1ccc(-n2cc(CN3C(=O)C4(C(C#N)=C(N)OC5=C4C(=O)CCC5)c4ccccc43)nn2)cc1 (stereo not given)	15.6 mm	16 mm	64 µg/mL (≈ 129 µM)	64 µg/mL (≈ 129 µM)	inactive	inactive	512 µg/mL (≈ 1040 µM)	32 µg/mL (≈ 64.7 µM)	16.3 mm	128 µg/mL (≈ 259 µM)	128 µg/mL (≈ 259 µM)	14 mm	
O=C(O)c1cn(C2CC2)c2cc(N3CCNCC3)c(F)cc2c1=O [CIPROFLOXACIN]	24 mm						6.25 µg/mL (≈ 18.9 µM)	6.25 µg/mL (≈ 18.9 µM)		6.25 µg/mL (≈ 18.9 µM)		26.6 mm	22 mm
Cc1ccc(-n2cc(CN3C(=O)C4(C(C#N)=C(N)OC5=C4C(=O)CCC5)c4ccccc43)nn2)cc1 (stereo not given)	16.3 mm	14.3 mm	256 µg/mL (≈ 535 µM)	128 µg/mL (≈ 267 µM)	inactive	inactive	512 µg/mL (≈ 1070 µM)	128 µg/mL (≈ 267 µM)	15.6 mm	128 µg/mL (≈ 267 µM)	128 µg/mL (≈ 267 µM)	13.6 mm	
N#CC1=C(N)OC2=C(C(=O)CCC2)C12C(=O)N(Cc1cn(-c3ccc([N+](=O)[O-])cc3)nn1)c1ccccc12 (stereo not given)	18.6 mm	12.3 mm	128 µg/mL (≈ 251 µM)	256 µg/mL (≈ 502 µM)	inactive	inactive	256 µg/mL (≈ 502 µM)	128 µg/mL (≈ 251 µM)	13.6 mm	256 µg/mL (≈ 502 µM)	512 µg/mL (≈ 1000 µM)	17.6 mm	
CC1(C)CC(=O)C2=C(C1)OC(N)=C(C#N)C21C(=O)N(Cc2cn(-c3cccc(Cl)c3)nn2)c2ccccc21 (stereo not given)	20.6 mm	12.3 mm	64 µg/mL (≈ 121 µM)	256 µg/mL (≈ 486 µM)	inactive	inactive	128 µg/mL (≈ 243 µM)	32 µg/mL (≈ 60.7 µM)	13.6 mm	128 µg/mL (≈ 243 µM)	512 µg/mL (≈ 972 µM)	19.3 mm	
Cc1ccc(-n2cc(CN3C(=O)C4(C(C#N)=C(N)OC5=C4C(=O)CC(C)(C)C5)c4ccccc43)nn2)cc1 (stereo not given)	15.6 mm	12.6 mm	128 µg/mL (≈ 253 µM)	256 µg/mL (≈ 505 µM)	inactive	inactive	256 µg/mL (≈ 505 µM)	32 µg/mL (≈ 63.2 µM)	14 mm	256 µg/mL (≈ 505 µM)	512 µg/mL (≈ 1010 µM)	14.3 mm	
